ChEMBL document CHEMBL1126275, “Conformationally restrained, chiral (phenylisopropyl)amino-substituted pyrazolo[3,4-d]pyrimidines and purines with selectivity for adenosine A1 and A2 receptors” (J Med Chem, 1992)

Experiments:
Adenosine A2 receptor = Adenosine A2 receptor (Rattus norvegicus, UniProt P29276+P30543); assay: Inhibition of [3H]NECA binding to Adenosine A2 receptor in rat brain striatum; format: tissue-based
In short: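 [³H]NECA binding in rat brain striatum at 25 °C. Compounds from millimolar DMSO stocks diluted in water. Ki given as geometric mean ± standard error of a single determination in triplicate.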

[1] = target: Adenosine receptors; A1 & A2 (Rattus norvegicus) (UniProt P29276+P25099+P30543); assay: Selectivity ratio against Adenosine A1 and A2 Receptors, ratio of Ki; format: protein assay
In short: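 Ratio of A2 Ki ([³H]NECA, rat striatum, 25 °C) to A1 Ki ([³H]CHA, whole rat brain membranes, 25 °C). Each Ki is a geometric mean from a single triplicate determination.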

Adenosine receptor A1 [2] = target: T1, Adenosine receptor A1 (Rattus norvegicus, UniProt P25099); assay: Inhibition of [3H]CHA binding to Adenosine A1 receptor in whole rat brain membranes; format: cell membranes
T1 sequence (P25099 whole entry): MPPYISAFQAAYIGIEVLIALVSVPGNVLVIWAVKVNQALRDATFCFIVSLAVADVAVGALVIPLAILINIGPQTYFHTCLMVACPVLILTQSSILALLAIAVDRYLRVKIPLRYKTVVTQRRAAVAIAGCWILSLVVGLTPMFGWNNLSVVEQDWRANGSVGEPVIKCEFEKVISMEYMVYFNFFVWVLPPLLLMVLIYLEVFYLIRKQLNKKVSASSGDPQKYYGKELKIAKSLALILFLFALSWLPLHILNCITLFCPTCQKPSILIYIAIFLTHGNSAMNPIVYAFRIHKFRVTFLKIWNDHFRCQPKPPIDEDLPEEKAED
In short: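 Whole rat brain membranes; [³H]CHA binding measured at 25 °C. Compounds from millimolar DMSO stocks diluted in water. Ki given as geometric mean ± standard error of a single determination run in triplicate.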

Adenosine receptor A1 [3] = target: T1, Adenosine receptor A1; assay: Inhibition of [3H]CHA binding to Adenosine A1 receptor in rat cerebral cortical membranes; format: cell membranes, Membrane
In short: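 Rat cerebral cortical membranes; displacement of [³H]CHA binding. Test compounds held as millimolar DMSO stocks, warmed to room temperature and diluted in water. Values from a single competition experiment, each concentration in triplicate.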

Ki (Adenosine A2 receptor)	Selectivity ratio [1]	Ki (Adenosine receptor A1 [2])	IC50 (Adenosine receptor A1 [3])	SMILES
3.3 µM	0.35	9.4 µM		CCCOC1=Nc2c(cnn2-c2ccccc2)C2=N[C@@H](Cc3ccccc3)CN12
> 100 µM	> 100	0.62 µM		CCCOC1=Nc2c(cnn2-c2ccccc2)C2=N[C@H](Cc3ccccc3)CN12
4.2 µM		1.6 µM		CCCOc1nc(N[C@H](CO)Cc2ccccc2)c2cnn(-c3ccccc3)c2n1 (stereo in doubt; 10a) [listing 1 of 2 here]
5.6 µM	58	0.096 µM		CCCOc1nc(N[C@H](CO)Cc2ccccc2)c2ncn(-c3ccccc3)c2n1
	2.6			CCCOc1nc(N[C@H](CO)Cc2ccccc2)c2cnn(-c3ccccc3)c2n1 (stereo in doubt; 10a) [listing 2 of 2 here]
			33 µM	Cn1c(=O)c2cnn(-c3ccccc3)c2n(C)c1=O
45 µM	1.4	33 µM		CCCOC1=Nc2c(cnn2-c2ccccc2)C2=N[C@@H](C)[C@H](c3ccccc3)N12
0.31 µM	0.31	1 µM		CCCOc1nc(N[C@H](C)[C@@H](O)c2ccccc2)c2cnn(-c3ccccc3)c2n1
	1			CCCOc1nc(N[C@H](CO)Cc2ccccc2)c2cnn(-c3ccccc3)c2n1 (stereo in doubt; 10b) [listing 1 of 2 here]
72 µM	22	3.2 µM		CCCOC1=Nc2c(ncn2-c2ccccc2)C2=N[C@H](Cc3ccccc3)CN12
30 µM	68	0.44 µM		CCCOc1nc(N[C@@H](CO)Cc2ccccc2)c2ncn(-c3ccccc3)c2n1
			4.8 µM	COc1nc2c(cnn2-c2ccccc2)c(=O)n1C
0.37 µM		0.35 µM		CCCOc1nc(N[C@H](CO)Cc2ccccc2)c2cnn(-c3ccccc3)c2n1 (stereo in doubt; 10b) [listing 2 of 2 here]
			35 µM	CCCn1c(=O)n(C)c(=O)c2cnn(-c3ccccc3)c21
1.6 µM	0.18			CCCOC1=Nc2c(ncn2-c2ccccc2)C2=N[C@@H](Cc3ccccc3)CN12
11 µM	1.5	7.4 µM		CCCOC1=Nc2c(cnn2-c2ccccc2)C2=N[C@H](C)[C@@H](c3ccccc3)N12
1.4 µM	0.22	6.3 µM		CCCOc1nc(N[C@@H](C)[C@H](O)c2ccccc2)c2cnn(-c3ccccc3)c2n1
